In ChEMBL document CHEMBL4513216, “Probing the Open Global Health Chemical Diversity Library for Multistage-Active Starting Points for Next-Generation Antimalarials” (ACS Infect Dis, 2020):

Test: Toxicity liver stage against HepG2, at 10uM
Format: cell-based
Design: test concentration 10 uM, cell line HepG2-A16-CD81EGFP
Conditions: human, HepG2-A16-CD81EGFP cells; read-out: INHIBITION
Outline: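 Uninfected HepG2-A16-CD81EGFP cells, 3 × 10^3 per well, 1536-well, plated on prespotted compound at 10 μM final, parasite-free screening media added to match infected plates; puromycin 10 μM positive, DMSO 0.5% negative; run in parallel with 48 h PbLuc assay at 37 °C, 5% CO2; viability by CellTiter-Glo luminescence, normalized to controls.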

Structure (SMILES) | cytotoxicity at 10 µM
O=C1NC[C@H]2CN(C3CCOCC3)CCN12 | -1.95%
COc1ccccc1N1CCN(C(=O)CCn2ccc(C)n2)CC1 | -3.24%
Cc1ccc(NC(=O)c2ccc(=O)n(CC(=O)NC3CCCC3)n2)cc1 | -3.63%
Cc1n[nH]c2c1C(c1cc(F)cc(F)c1)SCC(=O)N2 (stereo not given) | 2.03%
O=C(Nc1nc[nH]n1)c1cc(-c2ccc(F)cc2)n[nH]1 | -5.4%
COc1ccc2c(ccn2CC(=O)Nc2n[nH]c(CC(C)C)n2)c1 | -6.19%
O=C(NCC1(CO)CC1)c1ccccc1F | 9.99%
COc1ccc(S(=O)(=O)NCCC(O)c2cccs2)c(C)c1 (stereo not given) | -1.13%
CCN1C(=O)C[C@@H]2[C@@H]1CCN2S(=O)(=O)c1ccccc1 | 2.55%
CN(C)CCCNC(=O)c1ccc(Cl)cc1Cl | -21%
CN(C)CC1CSCCCN1C(=O)Nc1ccc(C(C)(C)C)cc1 (stereo not given) | 6.79%
CCN1C[C@H]2CCN(C(=O)NC3CCCC3)CC[C@H]2S1(=O)=O | -3.52%
CCO[C@@H]1CO[C@@]2(CCCN(C(=O)COc3ccccc3OC)C2)C1 | 3.51%
Cc1ncsc1CN1CC[C@H]2C[C@H](c3ccncn3)O[C@@H]2C1 | 4.87%
Cc1cc(NC(=O)Cn2ncc(Br)c2C)no1 | 4.12%
CCn1nccc1CNC(=O)C1CCCCC1 | -0.488%
Cc1noc(C)c1S(=O)(=O)N(C)Cc1nn(C)c(Cl)c1Cl | -6.01%
CCN(CC)CCNC(=O)c1cc(C(C)C)nc(N2CCCC2)n1 | -2.44%
O=C(NCCc1cc(N2CCOCC2)nc(NC2CC2)n1)C1CCCO1 (stereo not given) | 2.61%
Cc1nonc1CNC(=O)C(C)Oc1ccccc1F (stereo not given) | 2.57%
c1cncc(CN2CCCCC2c2ccc(Nc3cnccn3)nc2)c1 (stereo not given) | 4.41%
CC(=O)N(C)Cc1cncc(C2CCCN2C2CCOCC2)n1 (stereo not given) | -5.34%

Structure (SMILES) | cytotoxicity at 10 µM
COCCC(=O)N1CCC(c2cc3ncc(C)nc3[nH]2)CC1 | -8.86%
COc1ccc(C(=O)N2C[C@@H](c3ccccc3)[C@@H]3NCCCC[C@@H]32)cc1 | -23.3%
COCCOCC(=O)N1C[C@@H]2CC[C@H](Oc3ccccc3F)[C@@H]2C1 | -1.96%
O=C(CCc1cccnc1)N1CCC(c2cnccn2)CC1 | -10.4%
CNCC(=O)N1CCCC(c2ccnc(Nc3cnccn3)n2)C1 (stereo not given) | -11.6%
COc1ncccc1C(Cc1ccsc1)NC(=O)Cn1cccnc1=O (stereo not given) | -5.47%
CN(C)S(=O)(=O)N1CCCC(c2cccc(Cc3ccccc3F)n2)C1 (stereo not given) | 40.4%
Cc1ncc(CNC(=O)Cc2ccc(Cl)cc2)c(C2CCCN2C)n1 (stereo not given) | -0.696%
CCOc1ccc(C(=O)CC(SC2CCCCC2)C(=O)O)cc1 (stereo not given) | 6.73%
Cc1noc(OCc2csc(C)n2)n1 | -2.54%
Cc1csc(CNc2cnc3c(c2)c(C)nn3C)n1 | 0.739%
Cc1nc(C(C)C)sc1C(C)N(C)C(=O)c1ccc(=O)n(C)c1 (stereo not given) | 1.46%
NC(=O)CC1CCN(Cc2ccccc2OCC(F)(F)F)CC1 | -0.535%
c1ccc2nc(N3CCCC3)c(NCc3nnc4n3CCC4)nc2c1 | 6.9%
COCCNC(=O)NC1CCN(c2cnn(C)c2)C1 (stereo not given) | 6%
O=C(c1cc2c([nH]c1=O)CCC2)N1CCCC1c1cccnc1 (stereo not given) | -5.79%
CSc1ccc(CNC2CCN(CCc3ccncc3)CC2)cc1 | -8.14%
CC(C)(C)C(=O)NCCNCc1ccc(Cl)c2cccnc12 | -11.4%
Cc1ccc(CNCCS(=O)(=O)N2CCOCC2)cc1C | 1.41%
Cc1nc(CNC(=O)[C@@H]2CCCN2C(=O)OC(C)(C)C)cs1 | -0.602%
Cc1nc(CNCC2CCCN2c2cccnn2)oc1C (stereo not given) | -3.31%
Cn1cc(NC(=O)NCc2ccsc2)ccc1=O | -10.2%

Structure (SMILES) | cytotoxicity at 10 µM
COC(=O)Cc1cccc(NC(=O)Cc2ccon2)c1 | -2.93%
CC1CCN(S(=O)(=O)N2CCn3cccc3C2C)CC1 (stereo not given) | -0.224%
NC(=O)NC(=O)CCn1ccc(-c2ccc(F)cc2)n1 | 4.19%
CN(C)C(=O)Cc1ccccc1NCc1cccc(F)c1F | 9.03%
COc1cc(F)cc2sc(NC(=O)COCC3CCCO3)nc12 (stereo not given) | -5.07%
Cc1cc(C)c(CNc2ncnc3c2cnn3C)c(=O)[nH]1 | 8.63%
Cc1ccc2c(c1)C(NC1CCN(C)CC1)CCCO2 (stereo not given) | -8.2%
CC(O)CCN(C)c1nc2ccccc2c(=O)[nH]1 (stereo not given) | 12.6%
Cc1cc(C)c(C(=O)N2CCc3c(ncn3CCc3ccccc3)C2)[nH]1 | 7.13%
CCCn1nc(-c2nc(COC)no2)ccc1=O | -11.6%
Cc1cc(C)c(S(=O)(=O)Nc2ccccc2CC(F)(F)F)cc1C(=O)O | -1.47%
CNC(=O)Cc1noc(Cc2ccc3c(c2)CCCC3)n1 | -14.1%
Cn1cc(C(=O)N2CCOc3cc(F)ccc32)ccc1=O | -2.55%
O=C(c1ccc(F)c(F)c1)N1CCCC1CN1CCCC1 (stereo not given) | 2.92%
Cc1ccc(O)c(CNC2CCc3nc(C(C)C)nn3C2)n1 (stereo not given) | -8.54%
Cc1ncsc1C(=O)NCCOc1ncc(Cl)cc1Cl | 7.67%
Cc1noc([C@@H]2C[C@H]3OCC[C@H]3N(Cc3ccoc3)C2)n1 | -71.4%
COCC(=O)N1CCc2ncc(Cn3cncn3)n2CC1 | -81%
CN1CC(=O)N(c2ccsc2)CC12CCN(C(=O)c1ccc[nH]1)C2 (stereo not given) | -71.8%
Oc1cccc2ccc(CN3CCC4(CCNCC4)C3)nc12 | -6.19%
Cc1cc(CN(C)C(=O)c2cccc(CCC(C)(C)O)c2)no1 | -2.02%
COc1ccc(Cc2ncc3c(n2)CN(C(=O)CO)C3)cc1 | 0.624%

Structure (SMILES) | cytotoxicity at 10 µM
O=C(c1ccc(C(F)(F)F)cc1)N1C[C@@H](CN2CCCCC2)[C@@H](CO)C1 | 0.313%
COC1CCN(S(=O)(=O)N2CCCC(c3cccc(C(=O)O)c3)C2)CC1 (stereo not given) | 1.83%
Cc1ccc(C(C(=O)NCCc2nc(C)cc(=O)[nH]2)N(C)C)cc1 (stereo not given) | 1.92%
CCn1nc(C)c(CNC(=O)C2COc3ccccc3C2)c1C (stereo not given) | 9.39%
Cc1nnc(CN2CCOC(c3ccc(Cl)c(Cl)c3)C2)o1 (stereo not given) | -1.11%
COCc1nc(CNC(=O)c2cc(C)c(C)[nH]c2=O)no1 | 4.19%
CCNc1ncc(C(=O)N(C)Cc2nc3ccccc3n2C)cn1 | 6.09%
CCNC(=O)[C@@H]1C[C@@H](NC(=O)c2ccc(C)cc2O)CN1CCCSC | -125%
O=C(c1ccc(S(=O)(=O)N2CCSCC2)cc1)N1CCC(O)C1 (stereo not given) | 4.91%
Cc1cc(C)c2ncn(CC(C)(C)CO)c(=O)c2c1 | 15.4%
CN(C)CCNc1cc(-c2ccccc2C(N)=O)c2cc[nH]c2n1 | 0.343%
O=C(CN1CCN(CC2CCOc3ccccc3C2)CC1)N1CCCC1 (stereo not given) | -4.02%
CCc1ccc(CN2CCN(C(=O)C(C)C)[C@@H]3CS(=O)(=O)C[C@@H]32)cc1 | 2.11%
CCc1nc(C)c(C(=O)N(C)Cc2cnn(-c3cccc(OC)c3)c2)s1 | 11.7%
Cc1ccc2nc(C3CCCN3Cc3cccc(CCN)c3)[nH]c2c1 (stereo not given) | -7.01%
CCc1cn[nH]c1C1CCN(C(=O)c2cc(C#N)c(=O)[nH]c2C)CC1 | 2.39%
O=C(c1ccccc1)N1CCN(CC2CCOc3ccccc3C2)CC1 (stereo not given) | -0.966%
CCOc1ccc(CCCC(=O)N2CC[C@H](NC(C)=O)C2)cc1C | -16%
CN(Cc1ccc(C(=O)Nc2sccc2C#N)cc1)Cc1ccno1 | -1.65%
O=C(CCc1cc2n(n1)CCN(Cc1ncc[nH]1)C2)N1CCCC1 | -5.77%
CCC(NC(=O)c1c(C(=O)O)cnn1C)c1ccc(C)cc1C (stereo not given) | -7.58%
Cc1c2c(C(F)F)cc(SCC(=O)O)nc2nn1C | -9.38%

Structure (SMILES) | cytotoxicity at 10 µM
Cc1cc(CNc2cccc(Cl)c2C)no1 | -2.4%
CCCNC(=O)CNc1ccc(C(=O)N2CCCCC2C)cc1C (stereo not given) | -7.67%
NC(=O)C1CCN(C(=O)c2ccn(-c3ccc(F)cc3)n2)C1 (stereo not given) | -6.02%
CC(Cc1ccco1)NC(=O)Nc1ccc(N2CCOCC2)nc1 (stereo not given) | 0.813%
Cc1cnn(CC2CN(c3cnc4ccccc4n3)CCO2)c1 (stereo not given) | 2.02%
O=C1CCc2cc(-c3csc(CCN4CCCC4=O)n3)ccc2N1 | -6.64%
c1ccc(Oc2cc(CNCC3CNc4ccnn4C3)ccn2)cc1 (stereo not given) | 3.1%
Cc1ccc([C@]2(O)CC[C@H]3CN(Cc4cccc(F)c4F)C[C@H]32)nc1 | -8.38%
Cc1cc(C[C@@H]2CCC[C@H]2NCc2cccc(F)c2F)on1 | -0.474%
COc1ccc(CN(Cc2cncn2C)CC2CCCO2)cc1OC (stereo not given) | -3.06%
Cc1cc(CN2CC[C@H]3[C@H]2CCN3S(C)(=O)=O)oc1C | -1.69%
Cc1ccc(CN2CCC[C@]3(C(=O)O)CN(c4ncccn4)C[C@@H]3C2)o1 | -11.3%
CC(C)N1[C@H](CN2CCCC2)C[C@@H]2CN(C(=O)c3ccoc3)CC[C@@H]21 | -135%
O=C(CN1CCC[C@H]1C(=O)O)NCCOc1cccc(Cl)c1 | -22.6%
COC1COC2(CCN(CC3CC3)CC2)C1 (stereo not given) | -103%
CC(C)C(=O)NC1COC2(CCN(Cc3cccnc3)CC2)C1 (stereo not given) | 2.11%
CCOC(=O)c1n[nH]cc1-c1cncn1CCCn1nc(C)cc1C | -2.73%
COCC1CN(Cc2c(C)noc2C)Cc2ccnn2C1 (stereo not given) | -89.3%
Cc1cccc(C(=O)N2CCc3ncnc(C4CCOC4)c3CC2)n1 (stereo not given) | -69.8%
Cc1ccc(C(=O)N2CC[C@@H](N(C)C)[C@@H]2Cc2cnn(C)c2)cn1 | -73.4%
Cn1cccc1C(=O)NCc1cn2c(n1)CN(Cc1cccnc1)CC2 | -113%
O=C(C1CCC1)N1C2CCC(O)(CC2)C1CN1CCOCC1 (stereo not given) | -1.63%
